We go through 19 compounds from ChEMBL document CHEMBL4825680, “Structure-based discovery of potent and selective small-molecule inhibitors targeting signal transducer and activator of transcription 3 (STAT3)” (Eur J Med Chem, 2021).

Where only a bound is given, the exact number is not on record here.

One data set concerns MDA-MB-231. Briefly: Antiproliferative activity against human MDA-MB-231 cells. The data set is classed as functional, cell-based.
For a further data set, the system named is MGC-803. Briefly: Antiproliferative activity against human MGC-803 cells. Format: functional, cell-based.
A further data set deals with A549. Briefly: Antiproliferative activity against human A549 cells. The data set is classed as functional, cell-based.
The nature of data set [1]: Toxicity in NOD/SCID mouse xenografted with patient-derived breast cancer cells assessed as change in body weight at 5 to 15 mg/kg, ip administered once daily for 20 days. The following applies: in vivo, 480 h.
Data set [2] in a line: Antitumor activity against patient-derived breast cancer cells xenografted in NOD/SCID mouse assessed as tumor growth inhibition at 15 mg/kg, ip administered once daily for 20 days. The settings on record: Homo sapiens, Breast cancer cell line, 480 h, read-out: TGI. On the technique in general: Xenograft models place foreign cells or tissue in a host animal.
Data set [3] is described as follows: Metabolic stability in human liver microsomes assessed as clearance at 0.1 uM preincubated for 10 mins followed by NADPH addition and measured upto 60 mins by LC-MS/MS analysis. The following applies: 1 h, time <=70 min. The data set is classed as ADME, Microsome. The procedure, abridged: (§1)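 Microsomes at 0.33 mg/mL in 0.1 M Tris pH 7.4 with 5 mM MgCl2; compound final 0.1 μM (0.01% DMSO, 0.005% BSA). Preincubated 10 min at 37 °C, then started with 1 mM NADPH. Sampled at 0, 7, 17, 30 and 60 min and quenched with cold methanol. Centrifuged, then analysed by LC-MS/MS.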

The nature of data set [4]: Metabolic stability in human liver microsomes assessed as half life at 0.1 uM preincubated for 10 mins followed by NADPH addition and measured upto 60 mins by LC-MS/MS analysis. The following applies: time <=70 min. Format: ADME, Microsome. The procedure, abridged: as §1
(In general: Liver microsomes are vesicles of endoplasmic reticulum, rich in cytochrome P450 enzymes.)

A word on the IC50: it is the concentration at which inhibition is half-maximal. For `O=C(Nc1nnc(-c2ccco2)o1)c1cc(-c2ccccc2)nc2ccccc12`, the IC50 stood at 18.2 µM in the data set with MDA-MB-231, 7.43 µM in the data set with MGC-803 and 11.6 µM in the data set on A549. The Activity entry in data set [1] is recorded as “Non-Toxic”.

Consider `CN(CC(=O)N(Cc1ccc(C2CCCCC2)cc1)c1ccc(C(=O)O)c(O)c1)S(=O)(=O)c1c(F)c(F)c(F)c(F)c1F`, for which the IC50 in the data set on MDA-MB-231 was found to be 2 µM; in the data set on MGC-803, 5.6 µM; in the data set on A549 it was 5 µM. Besides, the Activity entry in data set [1] is listed as “Non-Toxic”. In addition, the inhibition in vivo at 15 mg/kg in data set [2] worked out at 63.6%.

As a reminder, the half-life is the time needed for the level to fall by half in the phase considered. With `COc1ccn2c(CC(=O)Nc3ccc4c(c3)S(=O)(=O)C=C4)c(-c3ccc(C(F)(F)F)cc3)nc2c1`, the results for the IC50 with MDA-MB-231, in the data set on MGC-803 and in the data set on A549 were 0.7 µM, 0.4 µM and 0.4 µM, respectively. Besides, the CLH in data set [3] came out at 478 mL/min/g. In addition, the half-life at 0.1 µM in data set [4] stood at 4.4 min.

Consider `COc1ccn2c(CC(=O)Nc3ccc4c(c3)S(=O)(=O)C=C4)c(-c3ccc([N+](=O)[O-])cc3)nc2c1`, for which the values for the half-inhibitory concentration (IC50) with MDA-MB-231, in the data set on MGC-803 and in the data set on A549 were 4.4 µM, 2.6 µM and 1.7 µM, respectively.

As for `O=C(Cc1c(-c2ccccc2)nc2cc(-c3ccccc3)ccn12)Nc1ccc2c(c1)S(=O)(=O)C=C2`, the IC50 in the data set with MDA-MB-231 came out at 2.4 µM; with MGC-803, 1.7 µM; in the data set on A549, 1.1 µM.

Consider `CS(=O)(=O)c1ccc(-c2nc3ccccn3c2CC(=O)Nc2ccc3c(c2)S(=O)(=O)C=C3)cc1`, for which the IC50 in the data set with MDA-MB-231 turned out to be 6.4 µM; with MGC-803 it was 6.9 µM; with A549, 7.5 µM.

As for `COc1cccn2c(CC(=O)Nc3ccc4c(c3)S(=O)(=O)C=C4)c(-c3ccccc3)nc12`, the IC50 was 2.2 µM with MDA-MB-231, 1.7 µM in the data set with MGC-803 and 1 µM in the data set with A549.

Regarding `O=C(Cc1c(-c2ccccc2)nc2ccc(Br)cn12)Nc1ccc2c(c1)S(=O)(=O)C=C2`, the IC50 in the data set with MDA-MB-231 amounted to 2 µM; in the data set with MGC-803 it was 1.5 µM; with A549, 0.8 µM.

Turning to `COc1ccc2c(C(=O)Nc3ccc(C4CCCCC4)cc3)cc(-c3ccccc3)nc2c1`, the figures for the IC50 with MDA-MB-231, in the data set on MGC-803 and with A549 were 5.9 µM, 4.9 µM and 4.9 µM, respectively.

Regarding `Cc1ccc2nc(-c3ccc(Cl)cc3)c(CC(=O)Nc3ccc4c(c3)S(=O)(=O)C=C4)n2c1`, the 50% inhibitory concentration (IC50) is 2 µM in the data set with MDA-MB-231, 1.6 µM in the data set on MGC-803 and 1.2 µM in the data set with A549.

For `COc1ccc2c(C(=O)Nc3ccc(C(C)C)cc3)cc(-c3ccccc3)nc2c1`, the IC50 with MDA-MB-231, in the data set with MGC-803 and in the data set with A549 was > 100 µM throughout.

Consider `COc1ccn2c(CC(=O)Nc3ccc4c(c3)S(=O)(=O)C=C4)c(-c3ccccc3)nc2c1`, for which the IC50 in the data set on MDA-MB-231 came out at 1.2 µM; in the data set on MGC-803 it was 1 µM; with A549, 0.6 µM. In data set [3], the CLH was found to be 208.4 mL/min/g. In addition, in data set [4], the half-life at 0.1 µM was 10.1 min.

Take `COc1ccn2c(CC(=O)Nc3ccc4c(c3)S(=O)(=O)C=C4)c(-c3ccc(F)cc3)nc2c1`: the 50% inhibitory concentration (IC50) was determined as 5.1 µM with MDA-MB-231, 0.9 µM in the data set with MGC-803 and 1.3 µM in the data set on A549.

With `O=C(Cc1c(-c2ccc([N+](=O)[O-])cc2)nc2ccccn12)Nc1ccc2c(c1)S(=O)(=O)C=C2`, the IC50 in the data set with MDA-MB-231 amounted to 6.5 µM; in the data set with MGC-803, 5.2 µM; in the data set with A549, 5.4 µM.

With `O=C(O)COc1ccc2c(C(=O)Nc3ccc(C4CCCCC4)cc3)cc(-c3ccccc3)nc2c1`, the IC50 in the data set on MDA-MB-231, in the data set on MGC-803 and in the data set on A549 was > 100 µM each time.

In the case of `COc1ccn2c(CC(=O)Nc3ccc(-c4ccco4)cc3)c(-c3ccccc3)nc2c1`, the IC50 is 10 µM in the data set with MDA-MB-231, 2.5 µM in the data set with MGC-803 and 6.6 µM in the data set with A549.

On to `COc1ccc2c(C(=O)Nc3ccc(-c4cccs4)cc3)cc(-c3ccccc3)nc2c1`, for which the IC50 in the data set with MDA-MB-231 is 10.8 µM; in the data set on MGC-803, 15 µM; in the data set on A549 it was 15 µM.

With `COc1ccc2c(C(=O)Nc3ccc(Br)cc3)cc(-c3ccccc3)nc2c1`, the IC50 in the data set with MDA-MB-231 was 25.5 µM; in the data set with MGC-803, 15.5 µM; with A549, 21.4 µM.

`Cn1cc(-c2ccn3c(CC(=O)Nc4ccc5c(c4)S(=O)(=O)C=C5)c(-c4ccccc4)nc3c2)cn1`: the IC50 in the data set on MDA-MB-231 amounted to 1.4 µM; in the data set on MGC-803 it was 0.7 µM; with A549, 0.8 µM.
